For one assay, the system named is SK-BR-3. Description: In vitro inhibition of p185 erbB-2 oncoprotein in human breast cancer SK-BR-3 cells. It counts as functional, cell-based. The procedure, abridged: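 Cellular assay with read-out as depletion of p185 erbB-2 protein after drug treatment of the cells. This depletion tracks inhibition of p185 autophosphorylation.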
The test system of assay [1] is Mus musculus. Put plainly: In vivo inhibition of p185 phosphotyrosine in nu/nu nude mice bearing Fisher rat embryo cells transfected with human erbB-2. It counts as functional. Further details: concentration or dose not given beside the values.
Assay [2] relates to Mus musculus. Put plainly: In vivo inhibition of p185 phosphotyrosine in nu/nu nude mice bearing Fisher rat embryo cells transfected with human erbB-2 at 200 mg/kg. Format: functional. The procedure, abridged:
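Nude CD-1 (nu/nu) mice bearing subcutaneous FRE/erbB-2 tumours were dosed ip at 200 mg/kg at days 12-14 (~1 cm tumours). Tumours were removed 3 h later and extracted for p185 phosphotyrosine. The value is percent inhibition.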

The subject of assay [3] is Mus musculus. Description: In vivo inhibition of p185 phosphotyrosine in nu/nu nude mice bearing Fisher rat embryo cells transfected with human erbB-2 at 400 mg/kg. It counts as functional. The procedure, abridged: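 FRE/erbB-2 cells were implanted subcutaneously in CD-1 (nu/nu) mice. At days 12-14 (~1 cm) the mice received 400 mg/kg ip. After 3 h, tumours were excised and extracted to isolate p185 phosphotyrosine. The value is percent inhibition.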

SMILES strings stand for the structures.

For orientation: IC50 means the concentration that gives 50% inhibition. For orientation: Inhibition means how much of the control response was suppressed. Regarding `COc1ccccc1C(=O)CN1C(=O)/C(C)=C/C=C\[C@H](OC)[C@@H](OC(N)=O)/C(C)=C/[C@H](C)[C@@H](O)[C@@H](OC)C[C@H](C)CC2=C(N)C(=O)C=C1C2=O`, in the assay with SK-BR-3, the IC50 was found to be 600 nM. In addition, in the assay on Mus musculus [1], the Inhibition is recorded as 50%.
A word on the inhibition in vivo: it is how much of the control response was suppressed. In the assay on SK-BR-3, `CO[C@H]1/C=C\C=C(/C)C(=O)NC2=CC(=O)C(N3CCC3)=C(C[C@@H](C)C[C@H](OC)[C@H](OC(C)=O)[C@@H](C)/C=C(\C)[C@@H]1OC(N)=O)C2=O` yielded an IC50 of 70 nM. Further, in the assay with Mus musculus [2], the inhibition in vivo at 200 mg/kg was determined as 78%.
Consider `C=CCNC1=C2C[C@@H](C)C[C@H](OC)[C@@H](F)[C@@H](C)/C=C(\C)[C@H](OC(N)=O)[C@@H](OC)/C=C\C=C(/C)C(=O)NC(=CC1=O)C2=O`, for which the IC50 with SK-BR-3 was 260 nM. Moreover, the Inhibition in the assay on Mus musculus [1] was found to be 50%.
The corresponding values for `CO[C@H]1C[C@H](C)CC2=C(N)C(=O)C=C(NC(=O)/C(C)=C/CC[C@H](OC)[C@@H](OC(N)=O)/C(C)=C/[C@H](C)[C@H]1O)C2=O` are 37 nM and 45%.
In the case of `CO[C@H]1/C=C\C=C(/C)C(=O)NC2=CC(=O)C(N)=C(C[C@@H](C)C[C@H](OC)[C@H](O)[C@@H](C)/C=C(\C)[C@@H]1OC(N)=O)C2=O`, the inhibition in vivo at 400 mg/kg in the assay on Mus musculus [3] stood at 59%.
Take `CO[C@H]1/C=C\C=C(/C)C(=O)NC2=CC(=O)C(N)=C(C[C@@H](C)C[C@H](OC)[C@@H](F)[C@@H](C)/C=C(\C)[C@@H]1OC(N)=O)C2=O`: the IC50 in the assay with SK-BR-3 amounted to 140 nM. Further, 200 mg/kg produced 46% inhibition in vivo in the assay with Mus musculus [2].
The molecule `CO[C@H]1C[C@H](C)CC2=C(N3CCC3)C(=O)C=C(NC(=O)/C(C)=C/CC[C@H](OC)[C@@H](OC(N)=O)/C(C)=C/[C@H](C)[C@H]1O)C2=O` yielded an inhibition in vivo at 400 mg/kg with Mus musculus [3] of 44%.

These data come from ChEMBL document CHEMBL1128590, “erbB-2 oncogene inhibition by geldanamycin derivatives: synthesis, mechanism of action, and structure-activity relationships” (J Med Chem, 1995).
